Measurements of several laboratories.
Target: Proto-oncogene tyrosine-protein kinase ROS (ROS1, Homo sapiens, UniProt P08922)

N#Cc1ccc(Nc2ccc3[nH]c(=O)[nH]c3c2)c(Cl)c1
remaining binding (cell-free assay, competition with immobilised ligand; 1 µM): 100%

CCN(CC)c1ccc(C2=NNC(=O)CC2C)cc1[N+](=O)[O-] (stereo not drawn)
remaining activity (enzyme activity, inhibitor; 10 µM): 106%

COc1cc2ncnc(Nc3ccc(Oc4ccccc4)c(C)c3C)c2cc1OC
inhibition (enzyme activity, inhibitor; 1 µM): -2%

O=C(N[C@H]1CCCCC/C=C\C2C[C@@]2(C(=O)O)NC(=O)[C@@H]2C[C@@H](Oc3ccncc3)CN2C1=O)OC1CCCC1 (stereo partly drawn)
remaining binding (cell-free assay, competition with immobilised ligand; 1 µM): 92%

CC(C)(C)c1nc2c(s1)c1nc(N)ncc1c1ccc(NS(=O)(=O)c3c(F)cccc3F)c(F)c12
remaining activity (enzyme activity, inhibitor, radiometric; 1 µM): 109%

CC(=O)N1CCC(c2ccc(C(=O)NC(=N)N)cc2C(F)(F)F)CC1
remaining binding (cell-free assay, competition with immobilised ligand; 1 µM): 100%

Cc1ccc(Nc2nccc(N(C)c3ccc4c(C)n(C)nc4c3)n2)cc1S(N)(=O)=O
inhibition (enzyme activity, inhibitor; 10 µM): 13%

COCCOc1nc(-c2ccc(Cl)nc2)nc2c1CN(C(=O)c1ncn3ccccc13)CC2
remaining binding (cell-free assay, competition with immobilised ligand; 0.1 µM): 100%

Cc1ccc(C(=O)NCc2ccsc2)cc1C#Cc1cn(C(C)C)c2ncnc(N)c12
activity vs control (enzyme activity, inhibitor; 1 µM): 92%

CC/C(=N\NC(=O)NCc1cccc(O)c1)c1ccc(O)c(C)c1O
inhibition (enzyme activity, inhibitor; 0.1 µM): 2.5%

CCC(=O)N[C@@H]1CC[C@H](C(=O)N(C)c2ccc(-c3nc4ccccc4o3)cc2)C1
remaining binding (cell-free assay, competition with immobilised ligand; 1 µM): 100%

Cc1ccc(C(=O)Nc2ccc(CN3CCN(C)CC3)c(C(F)(F)F)c2)cc1C#Cc1cnc2cccnn12
remaining activity (enzyme activity; 23.5 nM): 78%

CC(C)(O)[C@H]1CC[C@H](Nc2ccc3ncc(-c4cccc(C(F)(F)F)c4)n3n2)CC1
remaining activity (enzyme activity, inhibitor; 1 µM): 25.1%

CNC(=O)c1cc(Oc2ccc(NC(=O)Nc3ccc(Cl)c(C(F)(F)F)c3)cc2)ccn1
remaining signal (cell-free assay; 0.5 µM): 95.7%

CCCOc1ccc([C@@H]2[C@@H](C(=O)O)[C@H](c3ccc4c(c3)OCO4)CN2CC(=O)Nc2c(CC)cccc2CC)cc1
remaining binding (cell-free assay, competition with immobilised ligand; 1 µM): 90%

Cc1ccc(NC(=O)c2ccc(C)c(C(F)(F)F)c2)cc1C#Cc1nn(C2CCC(O)CC2)c2ncnc(N)c12 (stereo not drawn)
remaining signal (cell-free assay; 10 µM): 82%

O=C(Nc1cnn(-c2csc(C(=O)NC3COC3)c2)c1)Nc1c(F)cccc1Cl
remaining activity (enzyme activity, inhibitor; 5 µM): 85.5%

CCCS(=O)(=O)Nc1ccc(F)c(C(=O)c2c[nH]c3ncc(-c4ccc(Cl)cc4)cc23)c1F
inhibition (enzyme activity, inhibitor; 1 µM): < 10%

CO[C@@H](C)c1c(Nc2ccc([C@@H](N(C)C(=O)C3CCS(=O)(=O)CC3)C(F)(F)F)cc2)cnc2cc(Cl)nn12
remaining binding (cell-free assay, competition with immobilised ligand; 1 µM): 82%

C=CC(=O)Nc1cc(Nc2nccc(Nc3cc(Cl)c(F)cc3C(C)(C)O)n2)c(OC)cc1N1CC[C@@H](N(C)C)C1
inhibition (enzyme activity, inhibitor; 1 µM): 51%

CCN(CC)CCNC(=O)c1c(C)[nH]c(/C=C2\C(=O)Nc3ccc(F)cc32)c1C
inhibition (enzyme activity, inhibitor; 10 µM): 35%

COc1cc2c(Nc3ccc(Br)cc3F)ncnc2cc1OCC1CCN(C)CC1
remaining signal (cell-free assay; 0.5 µM): 76.5%

CNCc1ccc(-c2cc(-c3nc(-c4ccc(S(=O)(=O)C(C)C)cc4)cnc3N)on2)cc1
inhibition (enzyme activity, inhibitor; 0.4 µM): 0%

COc1cc2c(N3CCN(C(=O)Nc4ccc(OC(C)C)cc4)CC3)ncnc2cc1OCCCN1CCCCC1
remaining signal (cell-free assay; 0.5 µM): 90.1%

CCCOc1ccc(OC)c(F)c1C(=O)c1ccc(C(=O)N[C@@H]2CNC[C@H]2NC(=O)c2ccc3[nH]ncc3c2)cc1
remaining activity (enzyme activity, inhibitor; 10 µM): 105%

CC(=O)N1CCC(c2ccc(C(=O)NC3=NCCN3)cc2C(F)(F)F)CC1
remaining binding (cell-free assay, competition with immobilised ligand; 1 µM): 99%

N#CCCc1ccc2c(c1)-c1[nH]c3ccc([N+](=O)[O-])cc3c1CC(=O)N2
remaining signal (cell-free assay; 0.5 µM): 71%
